Calls of active or inactive are those of the source. The calls are words filed in the database; no cut-off is given here.
Experiments:
[1] = DPPH radical scavenging activity; assay type: functional
Outline: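 Samples dissolved in EtOH and diluted to 500, 100, 50 and 10 µg/mL (concentrations before mixing). Each 20 µL aliquot was mixed immediately with 180 µL DPPH, with an EtOH blank. After 20 min, A517 was read. Scavenging was taken as the fall in DPPH absorbance relative to a sample-free DPPH control. IC50 was interpolated from concentration-inhibition curves as the mean of triplicates.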

[2] = tested on: PC-12; test: Neurotrophic effect in rat PC12 cells; assay type: functional, cell-based
Outline: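 PC12 cells without NGF were exposed to test compounds at 1–100 µM and examined for neurotrophic activity.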

[3] = tested on: PC-12; test: Neurotrophic effect in rat NGF-induced PC12 cells upto 100 uM; assay type: functional, cell-based
Outline: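 PC12 cells were co-treated with NGF and test compounds at 1–100 µM, then checked for neurotrophic effects.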

SMILES	IC50 [1]	Activity [2]	Activity [3]
O=C1C[C@H](c2ccc(O)c(O)c2)c2c(cc(O)c3c2O[C@H](c2ccc(O)c(O)c2)[C@H](O)C3)O1 [CINCHONAIN IB]	5.1 µM		
O=C1C[C@@H](c2ccc(O)c(O)c2)c2c(O)cc3c(c2O1)C[C@@H](O)[C@@H](c1ccc(O)c(O)c1)O3 [CINCHONAIN ID]	2.3 µM		
COC(=O)C[C@H]1c2cc(O)c(O)cc2Oc2cc(O)c3c(c21)O[C@H](c1ccc(O)c(O)c1)[C@H](O)C3 [CATIGUANIN B]	6.7 µM		
O=C1C[C@H](c2ccc(O)c(O)c2)c2c(O)cc3c(c2O1)C[C@@H](O)[C@@H](c1ccc(O)c(O)c1)O3 [CINCHONAIN IC]	2.5 µM		
COC(=O)C[C@@H]1c2cc(O)c(O)cc2Oc2cc(O)c3c(c21)O[C@H](c1ccc(O)c(O)c1)[C@H](O)C3 [CATIGUANIN A]	7.1 µM	inactive	inactive
Oc1cc(O)c2c(c1)O[C@H](c1ccc(O)c(O)c1)[C@@H](O)C2 [CATECHIN]	10 µM		
O=C1C[C@@H](c2ccc(O)c(O)c2)c2c(cc(O)c3c2O[C@H](c2ccc(O)c(O)c2)[C@H](O)C3)O1 [CINCHONAIN IA]	9.4 µM	inactive	inactive
